Data set [1] can be described thus: Aqueous solubility of the compound at 0.1 M phosphate buffer after 16 hrs by UV spectrometry. It counts as physicochemical. An outline of the steps: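 Excess solid (10 mg) was agitated for 16 h with 5 mL of 0.1 M phosphate buffer. The mixture was filtered through sintered glass to remove undissolved solid. Dissolved concentration was determined from UV absorbance against values previously determined in buffer.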

Data set [2] relates to Human alphaherpesvirus 1. Briefly: Antiviral activity against HSV-1 assessed at 17 ug/ml by plaque reduction assay relative to control. Further details: scale not given: the % may be the effect or the level left. Type of data set: functional. On the technique in general: Plaques are areas of infected cells; plaque reduction assays count them against a control.
For data set [3], the system named is Human alphaherpesvirus 1. In words: Antiviral activity against HSV-1 assessed at 6 ug/ml by plaque reduction assay relative to control. It counts as functional. Further details: scale not given: the % may be the effect or the level left.
Data set [4] can be described thus: Aqueous stability of the compound assessed as hydrolysis rate at 25 degC by Arrhenius plot. Conditions: buffer. It counts as physicochemical. In a few lines:
(§1)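 Ester hydrolysis was followed at pH 6.56 at 60, 80 and 100 °C by HPLC (40:60 methanol-water, 254-nm detection). First-order rates came from log[ester] vs time. An Arrhenius plot of log rate vs reciprocal temperature (K) was extrapolated to 25 °C.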

Data set [5] concerns the target T1, Adenosine deaminase (Bos taurus, UniProt P56658).
T1 sequence (P56658 whole entry): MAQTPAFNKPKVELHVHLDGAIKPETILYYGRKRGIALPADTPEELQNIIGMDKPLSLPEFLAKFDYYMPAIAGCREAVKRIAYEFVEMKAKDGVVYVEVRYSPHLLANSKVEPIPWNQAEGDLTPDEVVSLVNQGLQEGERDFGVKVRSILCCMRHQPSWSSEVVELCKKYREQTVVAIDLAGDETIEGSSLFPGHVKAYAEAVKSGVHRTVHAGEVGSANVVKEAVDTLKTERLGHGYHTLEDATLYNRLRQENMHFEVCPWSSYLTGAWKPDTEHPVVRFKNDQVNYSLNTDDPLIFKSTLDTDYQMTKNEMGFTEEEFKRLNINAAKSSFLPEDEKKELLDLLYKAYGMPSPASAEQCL
In words: Inhibition of calf mucosal adenosine deaminase.

Data set [6] can be described thus: Aqueous stability of the compound assessed as time required for 10% decomposition at 25 degC by Arrhenius plot. Type of data set: physicochemical. Conditions: buffer. An outline of the steps:
as §1

The test system of data set [7] is Human alphaherpesvirus 1. In words: Antiviral activity against HSV-1 assessed at 0.6 ug/ml by plaque reduction assay relative to control. Type of data set: functional. Further details: scale not given: the % may be the effect or the level left.
Data set [8] has as its target T1, Adenosine deaminase. In words: Stability of the compound assessed as calf mucosal adenosine deaminase-mediated drug metabolism. It counts as ADME. Conditions: cattle.
For data set [9], the system named is Human alphaherpesvirus 1. In words: Antiviral activity against HSV-1 assessed at 7 ug/ml by plaque reduction assay relative to control. It counts as functional. Further details: scale not given: the % may be the effect or the level left.
Data set [10] relates to Human alphaherpesvirus 1. Briefly: Antiviral activity against HSV-1 assessed at 20 ug/ml by plaque reduction assay relative to control. It counts as functional. Further details: scale not given: the % may be the effect or the level left.
Data set [11] deals with Human alphaherpesvirus 1. In words: Antiviral activity against HSV-1 assessed at 6.5 ug/ml by plaque reduction assay relative to control. Type of data set: functional. Further details: scale not given: the % may be the effect or the level left.
Data set [12] deals with Human alphaherpesvirus 1. Briefly: Antiviral activity against HSV-1 assessed at 2 ug/ml by plaque reduction assay relative to control. Type of data set: functional. Further details: scale not given: the % may be the effect or the level left.
Data set [13] can be described thus: Half life of the compound. Type of data set: physicochemical.

Experimental findings from ChEMBL document CHEMBL3243926, “Prodrugs of 9-beta-D-arabinofuranosyladenine. 1. Synthesis and evaluation of some 5'-(O-acyl) derivatives” (J Med Chem, 1978) are described below.

≈ marks a conversion by molar mass, not a printed value.

For orientation: solubility means the dissolved amount per volume that the medium holds. Broadly, the Ki is a measure of affinity in units of concentration, obtained from inhibition or displacement. One may read the half-life as the time in which the quantity being followed falls by half.

In turn, `CC(=O)OC[C@H]1O[C@@H](n2cnc3c(N)ncnc32)[C@@H](O)[C@@H]1O` gave a solubility at 16 h in data set [1] of 6600 µg/mL (≈ 21.3 mM). The Activity in the data set on Human alphaherpesvirus 1 [2] worked out at 86%.

In the case of `CCC(=O)OC[C@H]1O[C@@H](n2cnc3c(N)ncnc32)[C@@H](O)[C@@H]1O`, the Activity in the data set with Human alphaherpesvirus 1 [3] turned out to be 83%. In [1], this molecule showed a solubility at 16 h of 9200 µg/mL (≈ 28.5 mM).

Molecule `CCCC(=O)OC[C@H]1O[C@@H](n2cnc3c(N)ncnc32)[C@@H](O)[C@@H]1O` gave an Activity in the data set on Human alphaherpesvirus 1 [3] of 67%. For the same molecule, the solubility at 16 h in data set [1] is 16100 µg/mL (≈ 47.7 mM).

As to `CCCCC(=O)OC[C@H]1O[C@@H](n2cnc3c(N)ncnc32)[C@@H](O)[C@@H]1O`, the Activity with Human alphaherpesvirus 1 [3] was found to be 100%; in the data set on Human alphaherpesvirus 1 [7], 90%. The molecule also had a solubility at 16 h in data set [1] of 8400 µg/mL (≈ 23.9 mM). The Drug degradation in data set [4] stood at 5.4 ×10⁻⁶ /hr. This molecule also gave a Ki on Adenosine deaminase [5] of 11 µM. The Time in [6] stood at 2.25 yr. Besides, the Stability result at Adenosine deaminase [8] is “Stable”.

`CC(C)CC(=O)OC[C@H]1O[C@@H](n2cnc3c(N)ncnc32)[C@@H](O)[C@@H]1O` gave an Activity in the data set with Human alphaherpesvirus 1 [9] of 53%. In addition, the solubility at 16 h in [1] turned out to be 19800 µg/mL (≈ 56.4 mM). In addition, the Stability result at Adenosine deaminase [8] is listed as “Stable”.

In turn, `CC(C)(C)C(=O)OC[C@H]1O[C@@H](n2cnc3c(N)ncnc32)[C@@H](O)[C@@H]1O` gave a solubility at 16 h in data set [1] of 7000 µg/mL (≈ 19.9 mM). The Stability entry at Adenosine deaminase [8] is on record as “Stable”. The same molecule showed an Activity in the data set on Human alphaherpesvirus 1 [10] of 11%.

In turn, `CCCCCC(=O)OC[C@H]1O[C@@H](n2cnc3c(N)ncnc32)[C@@H](O)[C@@H]1O` showed a solubility at 16 h in data set [1] of 2500 µg/mL (≈ 6.84 mM). The molecule further registered an Activity in the data set with Human alphaherpesvirus 1 [11] of 25%. Also, on Adenosine deaminase [8], the Stability entry was “Stable”.

In [1], `CC(C)(C)CC(=O)OC[C@H]1O[C@@H](n2cnc3c(N)ncnc32)[C@@H](O)[C@@H]1O` displayed a solubility at 16 h of 7800 µg/mL (≈ 21.3 mM). The molecule further gave an Activity in the data set with Human alphaherpesvirus 1 [11] of 10%. Moreover, the Stability result on Adenosine deaminase [8] is “Stable”.

For the molecule `CCCCCCCC(=O)OC[C@H]1O[C@@H](n2cnc3c(N)ncnc32)[C@@H](O)[C@@H]1O`, the concentration in solution in [1] (solubility at 16 h) came to 100 µg/mL (≈ 0.254 mM). This molecule also registered an Activity in the data set on Human alphaherpesvirus 1 [12] of 45%.

For the molecule `Nc1ncnc2c1ncn2[C@@H]1O[C@H](COC(=O)CCc2ccccc2)[C@@H](O)[C@@H]1O`, in the data set on Human alphaherpesvirus 1 [9], the Activity was determined as 29%. The solubility at 16 h in data set [1] stood at 1500 µg/mL (≈ 3.76 mM).

Turning to `Nc1ncnc2c1ncn2[C@@H]1O[C@H](COC(=O)c2ccccc2)[C@@H](O)[C@@H]1O`, in data set [1], the solubility at 16 h amounted to 80 µg/mL (≈ 0.215 mM). This molecule also showed an Activity in the data set with Human alphaherpesvirus 1 [11] of 71%.

Consider `Nc1ncnc2c1ncn2[C@@H]1O[C@H](COC=O)[C@@H](O)[C@@H]1O`, for which the half-life in data set [13] was 240 h.

As for `Nc1ncnc2c1ncn2[C@@H]1O[C@H](CO)[C@@H](O)[C@@H]1O` [VIDARABINE], the Activity is 63% with Human alphaherpesvirus 1 [9]; 54% in the data set on Human alphaherpesvirus 1 [3]; 64% in the data set on Human alphaherpesvirus 1 [12]; 63% in the data set on Human alphaherpesvirus 1 [11]; 100% in the data set on Human alphaherpesvirus 1 [2]; 0% with Human alphaherpesvirus 1 [7]. The molecule also came in with an Activity in the data set on Human alphaherpesvirus 1 [10] of 69%.
